{
  "source": "ChEMBL document CHEMBL3243962",
  "about": "“Antileukemic activity of derivatives of 1,2-dimethyl-3,4-bis(hydroxymethyl)-5-phenylpyrrole bis(N-methylcarbamate)” (J Med Chem, 1979)",
  "key": {"Mus musculus [1]": {"tested_on": "Mus musculus", "assay": "Toxicity in mouse P388 cells allografted CD2F1 mouse assessed as body weight loss at 25 mg/kg, ip of total 9 doses starting 24 hrs post tumor inoculation measured on day 5 of inoculation relative to control", "type": "organism-based", "design": "dose 25 mg/kg, route intraperitoneal", "settings": "in vivo", "summary_of_the_method": "(§1)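 Male CD2F1 mice inoculated ip with 6×10^6 P388 leukemia cells. Compounds given ip as distilled water–Tween 80 suspension, nine daily doses starting 24 h after inoculation; six mice per dose group. Treated-minus-control body-weight change (T − C) and toxicity-day survivors recorded on day 5 (4 days after first dose).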"}, "P388 [2]": {"tested_on": "P388", "assay": "Antitumor activity against mouse P388 cells allografted in CD2F1 mouse assessed as increase in mouse survival at 12.5 mg/kg, ip of total 9 doses starting 24 hrs post tumor inoculation measured on day 5 of inoculation relative to control", "type": "functional", "settings": "route intraperitoneal", "summary_of_the_method": "(§2)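 Male CD2F1 mice inoculated ip with 6×10^6 P388 leukemia cells. Dosing was ip as a suspension in distilled water–Tween 80, nine daily doses starting 24 h after inoculation. Activity was read as median survival time of treated vs control mice (% T/C); % T/C ≥ 120 was considered significant. Groups were 6 mice.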"}, "Mus musculus [3]": {"tested_on": "Mus musculus", "assay": "Toxicity in mouse P388 cells allografted CD2F1 mouse assessed as body weight loss at 12.5 mg/kg, ip of total 9 doses starting 24 hrs post tumor inoculation measured on day 5 of inoculation relative to control", "type": "organism-based", "design": "dose 12.5 mg/kg, route intraperitoneal", "settings": "in vivo", "summary_of_the_method": "as §1"}, "Mus musculus [4]": {"tested_on": "Mus musculus", "assay": "Toxicity in mouse P388 cells allografted CD2F1 mouse assessed as mouse survival at 25 mg/kg, ip of total 9 doses starting 24 hrs post tumor inoculation measured on day 5 of inoculation relative to control", "type": "organism-based", "design": "dose 25 mg/kg, route intraperitoneal", "settings": "in vivo", "summary_of_the_method": "(§3)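 Male CD2F1 mice bearing ip P388 leukemia (6×10^6 cells) were dosed ip with nine daily doses in distilled water–Tween 80 suspension, starting 24 h after inoculation. Survivors per group of 6 were counted on day 5, i.e. 4 days after the first dose. Body-weight change of treated minus control mice was also recorded.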"}, "P388 [5]": {"tested_on": "P388", "assay": "Antitumor activity against mouse P388 cells allografted in CD2F1 mouse assessed as increase in mouse survival at 25 mg/kg, ip of total 9 doses starting 24 hrs post tumor inoculation measured on day 5 of inoculation relative to control", "type": "functional", "settings": "route intraperitoneal", "summary_of_the_method": "as §2"}, "Mus musculus [6]": {"tested_on": "Mus musculus", "assay": "Toxicity in mouse P388 cells allografted CD2F1 mouse assessed as body weight loss at 50 mg/kg, ip of total 9 doses starting 24 hrs post tumor inoculation measured on day 5 of inoculation relative to control", "type": "organism-based", "design": "dose 50 mg/kg, route intraperitoneal", "settings": "in vivo", "summary_of_the_method": "as §1"}, "P388 [7]": {"tested_on": "P388", "assay": "Antitumor activity against mouse P388 cells allografted in CD2F1 mouse assessed as increase in mouse survival at 50 mg/kg, ip of total 9 doses starting 24 hrs post tumor inoculation measured on day 5 of inoculation relative to control", "type": "functional", "settings": "route intraperitoneal", "summary_of_the_method": "as §2"}, "P388 [8]": {"tested_on": "P388", "assay": "Antitumor activity against mouse P388 cells allografted in CD2F1 mouse assessed as increase in mouse survival at 3.12 mg/kg, ip of total 9 doses starting 24 hrs post tumor inoculation measured on day 5 of inoculation relative to control", "type": "functional", "settings": "route intraperitoneal", "summary_of_the_method": "as §2"}, "P388 [9]": {"tested_on": "P388", "assay": "Antitumor activity against mouse P388 cells allografted in CD2F1 mouse assessed as increase in mouse survival at 6.25 mg/kg, ip of total 9 doses starting 24 hrs post tumor inoculation measured on day 5 of inoculation relative to control", "type": "functional", "settings": "route intraperitoneal", "summary_of_the_method": "as §2"}, "Mus musculus [10]": {"tested_on": "Mus musculus", "assay": "Toxicity in mouse P388 cells allografted CD2F1 mouse assessed as mouse survival at 6.25 mg/kg, ip of total 9 doses starting 24 hrs post tumor inoculation measured on day 5 of inoculation relative to control", "type": "organism-based", "design": "dose 6.25 mg/kg, route intraperitoneal", "settings": "in vivo", "summary_of_the_method": "as §3"}, "Mus musculus [11]": {"tested_on": "Mus musculus", "assay": "Toxicity in mouse P388 cells allografted CD2F1 mouse assessed as mouse survival at 12.5 mg/kg, ip of total 9 doses starting 24 hrs post tumor inoculation measured on day 5 of inoculation relative to control", "type": "organism-based", "design": "dose 12.5 mg/kg, route intraperitoneal", "settings": "in vivo", "summary_of_the_method": "as §3"}, "Mus musculus [12]": {"tested_on": "Mus musculus", "assay": "Toxicity in mouse P388 cells allografted CD2F1 mouse assessed as mouse survival at 3.12 mg/kg, ip of total 9 doses starting 24 hrs post tumor inoculation measured on day 5 of inoculation relative to control", "type": "organism-based", "design": "dose 3.12 mg/kg, route intraperitoneal", "settings": "in vivo", "summary_of_the_method": "as §3"}, "Mus musculus [13]": {"tested_on": "Mus musculus", "assay": "Toxicity in mouse P388 cells allografted CD2F1 mouse assessed as body weight loss at 6.25 mg/kg, ip of total 9 doses starting 24 hrs post tumor inoculation measured on day 5 of inoculation relative to control", "type": "organism-based", "design": "dose 6.25 mg/kg, route intraperitoneal", "settings": "in vivo", "summary_of_the_method": "as §1"}, "Mus musculus [14]": {"tested_on": "Mus musculus", "assay": "Toxicity in mouse P388 cells allografted CD2F1 mouse assessed as body weight loss at 3.12 mg/kg, ip of total 9 doses starting 24 hrs post tumor inoculation measured on day 5 of inoculation relative to control", "type": "organism-based", "design": "dose 3.12 mg/kg, route intraperitoneal", "settings": "in vivo", "summary_of_the_method": "as §1"}},
  "data": [
    {"molecule": "CNC(=O)OCc1c(COC(=O)NC)c(-c2ccc(SC)cc2)n(C)c1C", "values": [
      {"measurement": "Activity", "setting": "Mus musculus [1]", "result": 3.1, "unit": "g"},
      {"measurement": "T/C", "setting": "P388 [2]", "result": 144, "unit": "%"},
      {"measurement": "Activity", "setting": "Mus musculus [3]", "result": 4.3, "unit": "g"},
      {"measurement": "Activity", "setting": "Mus musculus [4]", "result": "Non-toxic"},
      {"measurement": "T/C", "setting": "P388 [5]", "result": 144, "unit": "%"},
      {"measurement": "Activity", "setting": "Mus musculus [6]", "result": 2.9, "unit": "g"},
      {"measurement": "T/C", "setting": "P388 [7]", "result": 150, "unit": "%"},
      {"measurement": "T/C", "setting": "P388 [8]", "result": 187, "unit": "%"},
      {"measurement": "T/C", "setting": "P388 [9]", "result": 143, "unit": "%"},
      {"measurement": "Activity", "setting": "Mus musculus [10]", "result": "Non-toxic"},
      {"measurement": "Activity", "setting": "Mus musculus [11]", "result": "Non-toxic"},
      {"measurement": "Activity", "setting": "Mus musculus [12]", "result": "Non-toxic"},
      {"measurement": "Activity", "setting": "Mus musculus [13]", "result": 1.4, "unit": "g"},
      {"measurement": "Activity", "setting": "Mus musculus [14]", "result": 2.1, "unit": "g"}
    ]}
  ]
}
